Columns and labels:
Lactobacillus crispatus = experiment: Antibacterial activity against Lactobacillus crispatus HM-371 assessed as reduction in microbial growth after 48 hrs by broth microdilution method
Procedure, shortened: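 Gut commensal MICs by broth microdilution: a 0.5 McFarland suspension was diluted to ~5 × 10^5 CFU/mL in BHIS broth (Bacteroides) or MRS broth (Lactobacillus). Agents were serially diluted and incubated 48 h at 37°C. MIC was read by visual inspection of growth.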

[1] = Selectivity ratio of MIC for antibacterial activity against Bacteroides fragilis HM-711 to antibacterial activity against Clostridioides difficile NR-32883 P2; type: ADME
Clostridioides difficile [2] = experiment: Antibacterial activity against Clostridioides difficile ATCC 43255 infected in CDI mouse model assessed as survival rate at 50 mg/kg, po for 5 days and measured on day 21 relative to control; type: functional; conditions: ATCC 43255, po, 504 h, time 21 day
Clostridioides difficile [3] = experiment: Antibacterial activity against Clostridioides difficile ATCC 43255 infected in CDI mouse model assessed as survival rate at 50 mg/kg, po for 5 days relative to control; type: functional; conditions: ATCC 43255, po, 120 h, time 5 day
[4] = Selectivity ratio of MIC for antibacterial activity against Bacteroides fragilis HM-709 to antibacterial activity against Clostridioides difficile NR-32904 P30; type: ADME
Clostridioides difficile [5] = experiment: Potency index, ratio of vancomycin MIC to test compound MIC for antibacterial activity against Clostridioides difficile NR-32883 P2; type: functional
Clostridioides difficile [6] = experiment: Potency index, ratio of vancomycin MIC to test compound MIC for antibacterial activity against Clostridioides difficile NR-13432 isolate 6; type: functional
Clostridioides difficile [7] = experiment: Antimicrobial activity against Clostridioides difficile NR-13432 isolate 6 assessed as reduction in microbial growth after 48 hrs by broth microdilution method; type: functional
Procedure, shortened: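 Broth microdilution: a 0.5 McFarland suspension was diluted in brain heart infusion supplemented (BHIS) broth to ~5 × 10^5 CFU/mL. Agents were serially diluted and plates incubated anaerobically at 37°C for 48 h.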

Escherichia coli = experiment: Antimicrobial activity against Escherichia coli JW55031 harboring TolC mutant assessed as reduction in microbial growth after 48 hrs by CLSI based broth microdilution method; type: functional
Procedure, shortened: (§1)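 CLSI broth microdilution: strains were grown aerobically overnight on tryptone soy agar at 37°C. A 0.5 McFarland suspension was diluted to ~5 × 10^5 CFU/mL in cation-adjusted Mueller-Hinton broth (E. coli) or tryptone soy broth (enterococci), and agents were serially diluted.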

[8] = Selectivity ratio of MIC for antibacterial activity against Bacteroides fragilis HM-709 to antibacterial activity against Clostridioides difficile NR-13432 isolate 6; type: ADME
Enterococcus faecalis = experiment: Antimicrobial activity against vancomycin-resistant Enterococcus […] ATCC 51299 assessed as reduction in microbial growth after 48 hrs by CLSI based broth microdilution method; type: functional; procedure, shortened: as §1
Clostridioides difficile [9] = experiment: Antimicrobial activity against Clostridioides difficile ATCC 43255 assessed as drug resistance by measuring frequency of mutation at 15 times of MIC after 48 hrs; type: functional

O=C(Nc1nnc(-c2cc(Cl)cc(Cl)c2)o1)c1ccc(SC(F)(F)F)cc1
MIC (Lactobacillus crispatus): 36.8 µM
Selectivity ratio [1]: 100
survival at 50 mg/kg (Clostridioides difficile [2]): 100%
survival at 50 mg/kg (Clostridioides difficile [3]): 66.7%
Selectivity ratio [4]: 100
Ratio (Clostridioides difficile [5]): 2.5
Ratio (Clostridioides difficile [6]): 2.5
MIC (Clostridioides difficile [7]): 0.07 µM
MIC (Escherichia coli): 9.2 µM
Selectivity ratio [8]: 100
MIC (Enterococcus faecalis): 0.14 µM
Activity (Clostridioides difficile [9]): <1.1 10^-9No_unit
